Drawing on ChEMBL document CHEMBL1146170, “Facile synthesis of substituted thiophenes via Pd/C-mediated sonogashira coupling in water” (2006), this text covers growth, % of control, GI50 and CC50 for 5 compounds.

Common to all, as to details: Homo sapiens
For one assay, the system named is HT-29. The experiment in a line: Growth inhibition of HT29 cells at 100 uM; values are per cent of control.
Assay [1] has as its system LoVo. Briefly: Growth inhibition of LoVo cells at 100 uM; values are per cent of control.
Another assay concerns NCI-H460. The experiment in a line: Growth inhibition of NCI-H460 cells at 100 uM; values are per cent of control.
Assay [2] deals with LoVo. The experiment in a line: Growth inhibition of LoVo cells. In kind it is functional. In a few lines:
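LoVo human colon cancer cells were screened by the NCI standard anticancer protocol. Percentage cell growth was read after initial treatment at 100 µM. Follow-up testing used 10, 1.0, 0.1 and 0.01 µM. GI50 was the concentration giving 50% inhibition of cell growth.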

Regarding `CC(=O)Nc1ccsc1C#CC(C)(C)O`, the growth, % of control at 100 µM is 90% with HT-29, 78% in the assay on LoVo [1] and 56% with NCI-H460.
As for `Cc1ccc(C#Cc2cccs2)cc1`, the growth, % of control at 100 µM with HT-29 was 83%; with LoVo [1] it was 83%; in the assay with NCI-H460 it was 68%.
Consider `C(#Cc1cccs1)COc1ccccc1`, for which the growth, % of control at 100 µM came out at 63% in the assay with HT-29, 47% with LoVo [1] and 88% with NCI-H460.
With `CC(C)(O)C#Cc1cccs1`, the growth, % of control at 100 µM with HT-29 was 95%; in the assay with LoVo [1] it was 78%; in the assay on NCI-H460, 105%.
For orientation: GI50 means the concentration giving 50% growth inhibition. Low values mean greater sensitivity of the cells, high ones lower sensitivity of the cells. For the compound `O=[N+]([O-])c1ccc(OCC#Cc2cccs2)cc1`, it took 47.5 µM to inhibit growth in the assay with LoVo [2] by half (GI50). The CC50 in the assay with LoVo [2] (read-out: LC50 (the source's name)) is 100 µM. The growth, % of control at 100 µM in the assay with HT-29 worked out at 44%; in the assay on LoVo [1], 26%; in the assay on NCI-H460, 48%.
